Screening data: PubChem, several laboratories
The list is not random: actives were taken first. Their share in the collection is about 2.2%.
CCR6 antag – CCR6 receptor antagonists, primary screen, cell-based, CHO-K1, luminescence, beta-arrestin, uHTS; CHO-K1 CCR6 PathHunter beta-arrestin, CCL20-stimulated; inhibition, % at 20 µM; 0.49% of 340,000 active; AID 493098, 2011;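 active = compounds whose inhibition of the agonist-driven luminescence signal at 20 µM reaches about 50%, limit read from the data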;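 note: cells stimulated with CCL20 at 14 nM final; plate controls were DMSO with CCL20 for no effect and DMSO without agonist for full effect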
CXCR6 block – CXCR6 receptor inhibitors, primary screen, cell-based, beta-arrestin, luminescence, CHO-K1 PathHunter, 1536-well; C-X-C chemokine receptor type 6 (Homo sapiens), O00574; inhibition, % at 20 µM; 0.36% of 360,000 active; AID 602244, 2012; in the data active = inhibition above about 34%, passing the limit was not always enough;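 note: antagonist mode with CXCL16 agonist at 10 nM final; 0% = 10 nM CXCL16 with DMSO and 100% = unstimulated wells without agonist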
m5-HT2A agonist – mouse Htr2a agonists via beta-arrestin recruitment, primary screen, cell-based, luminescence; AID 624169, 2012; activation, % at 7.6 µM; 5-hydroxytryptamine receptor 2A (Mus musculus), P35363; CHO-K1 mHTR2A beta-arrestin complementation; percent of 30 µM serotonin response; 0.66% of 360,000 active;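 active = activation above a run cutoff, the mean activation of all tested compounds plus 3 SD, cut at about 14% in these data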;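 note: 0% = plate median of compound wells and 100% = 30 µM serotonin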
EBI2 antag – EBI2 receptor antagonists, beta-arrestin recruitment, primary screen, cell-based, luminescence, 7a,25-OHC stimulation, uHTS | 0.81% of 360,000 active | inhibition, % at 5 µM | 7a,25-OHC stimulated | G-protein coupled receptor 183 (Homo sapiens), P32249; in the data active = inhibition above about 38%;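 note: enzyme fragment complementation signal reports receptor beta-arrestin coupling in cells; 0% = agonist plus DMSO wells and 100% = wells without agonist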
APJ ag – agonists of human apelin receptor APJ, primary screen, CHO-K1 cells, PathHunter beta-arrestin, luminescence | 0% DMSO wells, 100% apelin | activation, % at 20 µM | 0.11% of 330,000 active | AID 2520, 2010;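 active = activation more than six SD over the plate average, tested at 20 µM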;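 note: 0% = DMSO alone and 100% = apelin-13 at 10 nM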
Target sequence (P35414 whole entry, looked up): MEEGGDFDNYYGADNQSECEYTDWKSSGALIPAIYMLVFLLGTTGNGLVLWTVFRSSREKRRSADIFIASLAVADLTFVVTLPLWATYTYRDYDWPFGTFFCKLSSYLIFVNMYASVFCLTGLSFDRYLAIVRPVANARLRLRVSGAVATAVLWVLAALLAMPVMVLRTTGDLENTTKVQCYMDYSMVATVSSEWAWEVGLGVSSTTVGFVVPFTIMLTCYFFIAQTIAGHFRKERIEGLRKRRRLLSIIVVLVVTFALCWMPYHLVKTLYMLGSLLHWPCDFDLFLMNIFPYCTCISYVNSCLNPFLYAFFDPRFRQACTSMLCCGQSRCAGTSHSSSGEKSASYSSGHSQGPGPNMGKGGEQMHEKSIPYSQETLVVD
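Test system: CHO-K1 APJ beta-arrestin complementation cell line | Compound: Single test compound dose, 20 µM final, 1% DMSO | Incubation: Compound 90 min 25 °C, reagent 1 h | Measured by: beta-gal luminescence | Read-out basis: APJ–arrestin association signal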
APJ antagonist – antagonists of human apelin receptor APJ, primary screen, CHO-K1 cells, beta-arrestin complementation, luminescence; P35414; inhibition, % at 20 µM; 0.32% of 330,000 active; AID 2521, 2010;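 active = inhibition above about 40% at 20 µM, limit read from the data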;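 note: cells challenged with 10 nM apelin-13 agonist together with compound; plate controls were apelin-13 plus DMSO wells for no effect and DMSO wells lacking apelin-13 for full effect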
APJ antag confirm – APJ antagonists blocking beta-arrestin recruitment, confirmation, cell-based, luminescence, single concentration, uHTS hits | shares compounds with APJ antagonist | inhibition, % at 20 µM | AID 2766, 2010 | antagonist mode | 66% of 950 active; in the data active = inhibition above about 50%
* hit, by the source's call; . = no result given.

SMILES | CCR6 antag | CXCR6 block | m5-HT2A agonist | EBI2 antag | APJ ag | APJ antagonist | APJ antag confirm
CC(=O)c1sc(NS(=O)(=O)c2ccc(C)cc2)nc1C | -1 | 1 | 0 | -4 | -2 | 53* | 23
CC1=NN(c2ccccc2)C(=O)/C1=C/C=C/C=C/N(C)C | 58* | 49* | -4 | 10 | -8 | 65* | 91*
Cc1cccc(C)c1-n1nnnc1C(c1cccc2ccccc12)N1CCN(C/C=C/c2ccccc2)CC1 (centres undefined) | . | 9 | -4 | 36 | . | . | .
O=C(O)/C=C\C(=O)Nc1ccc(N2CCN(c3ccc(Cl)cc3)CC2)cc1 | -3 | 6 | 7 | -7 | -1 | 14 | .
O=C(CNC(=O)c1ccc(Br)o1)OCC(=O)c1cccc([N+](=O)[O-])c1 | 83* | 33 | -1 | 19 | -10 | 62* | 62*
COc1ccc([C@H]2CC(=O)C=C(c3ccc(O)cc3)C2)cc1OC | 5 | 1 | -2 | 18 | -3 | 5 | .
CCOc1ccc(-c2cccc(NS(=O)(=O)c3cccc([N+](=O)[O-])c3)c2)nn1 | . | 1 | 1 | -10 | . | . | .
O=C(c1ccco1)N1CCN(C(=O)C2(S(=O)(=O)c3ccc(Cl)cc3)CC2)CC1 | -3 | 6 | 0 | -1 | 2 | 41* | 14
Cc1ccc(C(=O)NCC(=O)OCC(=O)c2ccc(C)c([N+](=O)[O-])c2)cc1 | 40 | 17 | -1 | 5 | -4 | 55* | 60*
CC(C)C(=NO)c1ccccc1 | 7 | -3 | 1 | 1 | . | . | .
CCOc1c(C(N)=O)c(-c2ccccc2)c2c(=O)[nH]c3ccccc3n12 | 16 | 35 | -12 | 20 | -8 | 60* | 60*
CC1CN(C(=S)Nc2ccccc2)C(C)CN1C=O (centres undefined) | -4 | 7 | 0 | 0 | . | . | .
COc1cccc(-c2cc(C(=O)N3CCN(S(=O)(=O)c4ccccc4)CC3)[nH]n2)c1 | -1 | -4 | 3 | 35 | -2 | -37 | .
COc1ccc(C(=O)Nc2ccc(Cl)c(S(=O)(=O)Nc3ccccc3OC)c2)cc1 | 21 | 0 | 0 | 2 | 0 | 41* | 23
C#CCNC(=O)C[C@@H]1C[C@@]2(C(=O)OCC)CCCC=C2N(CCC2=CCCCC2)C1=O | . | . | -3 | 4 | . | . | .
O=C(CN1C(=O)C2C3C=CC(C3)C2C1=O)OCC(=O)c1ccc(Cl)c([N+](=O)[O-])c1 (centres undefined) | 71* | 48* | -6 | 5 | -38 | 81* | 143*
c1ccc(-c2csc(Nc3ncccn3)n2)cc1 | 5 | -2 | 1 | 6 | 5 | -3 | .
Cc1c(C(=O)N2CCCC(C)(C(=O)NS(=O)(=O)C3CC3)C2)oc2ccccc12 (centres undefined) | . | 10 | 6 | -8 | . | . | .
Nc1nc2ccccc2[nH]1 | 8 | -1 | -1 | 1 | -4 | -4 | .
CC1=NN(c2ccc(C)cc2)C(=O)/C1=C/c1ccc(-c2cc([N+](=O)[O-])ccc2O)o1 | 72* | 42* | 2 | 7 | -5 | 47* | 93*
